For three compounds, inhibition and fold change (FC) results are on record in ChEMBL document CHEMBL5653631, “A Potent and Selective ULK1 Inhibitor Suppresses Autophagy and Sensitizes Cancer Cells to Nutrient Stress” (iScience, 2018).

Experiment [1] addresses T1, Tyrosine-protein kinase JAK3 (Homo sapiens) (UniProt P52333).
T1 sequence (whole entry): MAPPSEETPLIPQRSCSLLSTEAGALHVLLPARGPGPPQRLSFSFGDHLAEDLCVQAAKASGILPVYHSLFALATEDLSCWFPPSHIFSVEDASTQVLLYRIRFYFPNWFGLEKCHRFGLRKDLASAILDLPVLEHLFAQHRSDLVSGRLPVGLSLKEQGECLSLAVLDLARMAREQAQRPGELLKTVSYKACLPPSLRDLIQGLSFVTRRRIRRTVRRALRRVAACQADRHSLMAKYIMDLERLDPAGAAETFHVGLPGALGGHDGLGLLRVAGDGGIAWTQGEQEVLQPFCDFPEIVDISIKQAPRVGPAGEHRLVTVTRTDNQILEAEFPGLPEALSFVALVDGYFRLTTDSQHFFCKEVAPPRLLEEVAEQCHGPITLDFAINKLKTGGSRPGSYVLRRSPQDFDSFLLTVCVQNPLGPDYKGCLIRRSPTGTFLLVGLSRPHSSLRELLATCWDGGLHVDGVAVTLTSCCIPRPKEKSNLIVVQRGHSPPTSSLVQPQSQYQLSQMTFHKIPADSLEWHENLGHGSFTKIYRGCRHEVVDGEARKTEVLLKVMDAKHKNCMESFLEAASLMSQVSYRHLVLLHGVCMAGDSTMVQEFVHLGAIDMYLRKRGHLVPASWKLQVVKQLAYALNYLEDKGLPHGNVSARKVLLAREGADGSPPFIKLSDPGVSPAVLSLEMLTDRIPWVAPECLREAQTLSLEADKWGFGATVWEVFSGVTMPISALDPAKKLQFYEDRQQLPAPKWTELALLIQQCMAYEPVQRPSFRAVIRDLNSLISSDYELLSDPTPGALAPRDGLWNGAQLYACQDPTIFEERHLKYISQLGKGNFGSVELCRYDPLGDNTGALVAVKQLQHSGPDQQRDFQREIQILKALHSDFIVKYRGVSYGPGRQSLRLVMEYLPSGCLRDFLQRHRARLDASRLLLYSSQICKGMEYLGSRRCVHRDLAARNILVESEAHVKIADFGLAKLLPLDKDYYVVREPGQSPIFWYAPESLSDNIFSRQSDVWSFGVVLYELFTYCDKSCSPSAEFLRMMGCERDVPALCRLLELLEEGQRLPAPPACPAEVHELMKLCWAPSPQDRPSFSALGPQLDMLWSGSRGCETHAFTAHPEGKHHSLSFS
Briefly: Inhibition of human recombinant JAK3 at 40 nM in presence of ATP by radiometric assay relative to control.

Experiment [2] deals with T2, Serine/threonine-protein kinase haspin (Homo sapiens) (UniProt Q8TF76).
T2 sequence (whole entry): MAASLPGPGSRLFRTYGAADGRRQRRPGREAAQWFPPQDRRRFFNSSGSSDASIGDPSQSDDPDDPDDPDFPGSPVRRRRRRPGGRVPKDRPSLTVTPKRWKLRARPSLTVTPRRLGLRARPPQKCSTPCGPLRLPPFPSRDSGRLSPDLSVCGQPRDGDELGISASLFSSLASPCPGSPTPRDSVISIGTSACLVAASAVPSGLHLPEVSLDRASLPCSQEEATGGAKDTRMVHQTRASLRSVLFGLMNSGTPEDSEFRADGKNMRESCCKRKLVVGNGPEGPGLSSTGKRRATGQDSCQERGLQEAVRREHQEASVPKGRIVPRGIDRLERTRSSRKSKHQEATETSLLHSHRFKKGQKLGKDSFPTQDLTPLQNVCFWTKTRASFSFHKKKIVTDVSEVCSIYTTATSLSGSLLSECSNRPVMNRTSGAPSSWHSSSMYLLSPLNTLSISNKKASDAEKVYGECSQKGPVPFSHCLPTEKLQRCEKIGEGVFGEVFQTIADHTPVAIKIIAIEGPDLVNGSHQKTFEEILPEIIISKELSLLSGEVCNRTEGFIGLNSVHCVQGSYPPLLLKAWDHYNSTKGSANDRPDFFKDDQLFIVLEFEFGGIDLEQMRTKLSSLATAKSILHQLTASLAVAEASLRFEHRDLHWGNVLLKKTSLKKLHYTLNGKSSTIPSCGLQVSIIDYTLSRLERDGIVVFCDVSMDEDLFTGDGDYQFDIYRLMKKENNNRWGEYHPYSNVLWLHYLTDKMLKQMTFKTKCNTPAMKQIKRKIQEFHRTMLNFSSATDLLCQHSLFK
Briefly: Inhibition of human recombinant Haspin at 500 nM related to control ULK1.

The target of experiment [3] is Tyrosine-protein kinase HCK (Homo sapiens) (UniProt P08631). The experiment can be described thus: Inhibition of human recombinant HCK at 500 nM related to control ULK1.
For experiment [4], the target named is Bone morphogenetic protein receptor type-1B (Homo sapiens) (UniProt O00238). The experiment can be described thus: Inhibition of human recombinant BMPR1B at 15 nM in presence of ATP by radiometric assay relative to control. A digest of the protocol:
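Part of a radiometric in vitro activity panel of 327 recombinant human kinases. Each kinase was tested in duplicate at one inhibitor concentration. Activity remaining was expressed as a percentage of the vehicle control, and percent inhibition was taken as 100 minus that value.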

Experiment [5] deals with Serine/threonine-protein kinase WNK2 (Homo sapiens) (UniProt Q9Y3S1). The experiment can be described thus: Inhibition of human recombinant Wnk2 at 15 nM related to control ULK1.
In experiment [6] the target is Casein kinase I isoform gamma-1 (Homo sapiens) (UniProt Q9HCP0). Briefly: Inhibition of human recombinant CK1g1 at 15 nM in presence of ATP by radiometric assay relative to control.
Experiment [7] addresses Tyrosine-protein kinase Lyn (Homo sapiens) (UniProt P07948). The experiment can be described thus: Inhibition of human recombinant LYN at 15 nM related to control ULK1.

Chain of Serine/threonine-protein kinase WNK2 (Homo sapiens) (Q9Y3S1 whole entry, canonical isoform): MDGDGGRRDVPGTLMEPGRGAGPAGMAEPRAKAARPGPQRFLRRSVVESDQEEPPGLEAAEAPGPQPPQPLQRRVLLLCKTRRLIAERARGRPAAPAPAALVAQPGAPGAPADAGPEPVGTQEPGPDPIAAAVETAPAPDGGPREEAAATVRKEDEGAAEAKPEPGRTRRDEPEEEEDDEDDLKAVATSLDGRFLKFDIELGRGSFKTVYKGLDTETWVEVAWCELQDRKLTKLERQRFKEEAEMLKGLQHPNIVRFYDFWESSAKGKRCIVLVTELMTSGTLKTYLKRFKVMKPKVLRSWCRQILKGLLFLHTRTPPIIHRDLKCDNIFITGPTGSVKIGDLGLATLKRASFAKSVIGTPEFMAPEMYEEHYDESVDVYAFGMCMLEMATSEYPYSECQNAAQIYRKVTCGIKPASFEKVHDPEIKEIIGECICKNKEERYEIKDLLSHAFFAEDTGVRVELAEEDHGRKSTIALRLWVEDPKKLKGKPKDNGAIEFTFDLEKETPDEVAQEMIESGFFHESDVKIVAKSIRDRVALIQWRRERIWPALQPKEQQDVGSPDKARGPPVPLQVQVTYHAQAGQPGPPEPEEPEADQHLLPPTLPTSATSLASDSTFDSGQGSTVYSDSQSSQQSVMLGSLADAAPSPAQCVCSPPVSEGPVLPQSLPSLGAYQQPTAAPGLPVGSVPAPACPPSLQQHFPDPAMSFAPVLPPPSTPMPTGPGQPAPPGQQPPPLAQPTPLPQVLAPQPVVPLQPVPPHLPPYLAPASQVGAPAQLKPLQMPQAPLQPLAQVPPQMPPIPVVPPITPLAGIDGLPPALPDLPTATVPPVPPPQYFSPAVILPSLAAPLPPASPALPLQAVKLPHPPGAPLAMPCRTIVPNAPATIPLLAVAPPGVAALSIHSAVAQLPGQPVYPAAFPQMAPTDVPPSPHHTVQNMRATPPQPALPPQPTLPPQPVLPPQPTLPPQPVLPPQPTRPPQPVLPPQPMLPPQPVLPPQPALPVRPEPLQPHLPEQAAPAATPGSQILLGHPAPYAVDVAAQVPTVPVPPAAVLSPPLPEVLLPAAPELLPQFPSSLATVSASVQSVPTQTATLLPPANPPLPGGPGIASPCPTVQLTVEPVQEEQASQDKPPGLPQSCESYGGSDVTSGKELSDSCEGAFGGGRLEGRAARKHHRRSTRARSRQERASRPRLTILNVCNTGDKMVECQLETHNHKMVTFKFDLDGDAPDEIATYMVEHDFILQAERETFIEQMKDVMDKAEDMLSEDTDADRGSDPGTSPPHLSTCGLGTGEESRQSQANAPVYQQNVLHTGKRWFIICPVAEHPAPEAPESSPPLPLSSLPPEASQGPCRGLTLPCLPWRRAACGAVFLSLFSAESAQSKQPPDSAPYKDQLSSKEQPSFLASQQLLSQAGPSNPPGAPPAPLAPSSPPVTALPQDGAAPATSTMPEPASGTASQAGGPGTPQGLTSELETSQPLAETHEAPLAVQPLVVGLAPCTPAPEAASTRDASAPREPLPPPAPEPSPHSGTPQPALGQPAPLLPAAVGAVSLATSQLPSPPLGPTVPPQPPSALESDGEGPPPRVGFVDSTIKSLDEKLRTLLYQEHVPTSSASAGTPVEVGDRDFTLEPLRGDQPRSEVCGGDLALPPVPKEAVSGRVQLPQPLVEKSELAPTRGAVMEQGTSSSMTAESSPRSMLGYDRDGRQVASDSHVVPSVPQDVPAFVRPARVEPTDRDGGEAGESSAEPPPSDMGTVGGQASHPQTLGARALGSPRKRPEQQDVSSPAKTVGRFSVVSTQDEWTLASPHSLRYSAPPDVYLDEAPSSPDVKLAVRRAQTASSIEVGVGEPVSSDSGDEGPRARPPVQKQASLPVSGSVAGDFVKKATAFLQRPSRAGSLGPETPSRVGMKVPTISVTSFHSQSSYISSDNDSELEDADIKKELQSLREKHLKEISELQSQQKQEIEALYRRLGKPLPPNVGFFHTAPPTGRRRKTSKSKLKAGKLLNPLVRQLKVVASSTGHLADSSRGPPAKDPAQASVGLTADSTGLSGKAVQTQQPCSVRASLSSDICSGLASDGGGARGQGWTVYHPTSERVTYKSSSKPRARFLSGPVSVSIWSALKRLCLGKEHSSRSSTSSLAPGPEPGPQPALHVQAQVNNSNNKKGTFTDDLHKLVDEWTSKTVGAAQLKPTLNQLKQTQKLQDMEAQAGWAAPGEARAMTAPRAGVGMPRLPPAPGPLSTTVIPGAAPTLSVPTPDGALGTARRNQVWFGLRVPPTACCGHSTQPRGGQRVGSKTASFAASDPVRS
Chain of Tyrosine-protein kinase Lyn (Homo sapiens) (P07948 2-512 limits assumed): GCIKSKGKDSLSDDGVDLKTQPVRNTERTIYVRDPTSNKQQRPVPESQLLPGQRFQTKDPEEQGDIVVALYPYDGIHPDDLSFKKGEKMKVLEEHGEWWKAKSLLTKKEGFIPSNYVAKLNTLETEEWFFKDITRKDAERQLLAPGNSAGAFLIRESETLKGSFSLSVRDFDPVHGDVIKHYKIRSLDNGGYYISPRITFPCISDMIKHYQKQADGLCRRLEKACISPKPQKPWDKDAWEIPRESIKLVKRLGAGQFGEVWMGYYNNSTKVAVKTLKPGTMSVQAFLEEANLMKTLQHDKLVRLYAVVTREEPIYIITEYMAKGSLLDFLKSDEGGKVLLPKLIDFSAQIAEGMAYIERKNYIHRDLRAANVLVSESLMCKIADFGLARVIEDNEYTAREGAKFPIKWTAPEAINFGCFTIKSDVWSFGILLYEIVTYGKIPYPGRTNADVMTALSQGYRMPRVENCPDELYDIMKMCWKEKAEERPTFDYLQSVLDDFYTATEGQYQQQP
Chain of Casein kinase I isoform gamma-1 (Homo sapiens) (Q9HCP0 whole entry, looked up, canonical isoform): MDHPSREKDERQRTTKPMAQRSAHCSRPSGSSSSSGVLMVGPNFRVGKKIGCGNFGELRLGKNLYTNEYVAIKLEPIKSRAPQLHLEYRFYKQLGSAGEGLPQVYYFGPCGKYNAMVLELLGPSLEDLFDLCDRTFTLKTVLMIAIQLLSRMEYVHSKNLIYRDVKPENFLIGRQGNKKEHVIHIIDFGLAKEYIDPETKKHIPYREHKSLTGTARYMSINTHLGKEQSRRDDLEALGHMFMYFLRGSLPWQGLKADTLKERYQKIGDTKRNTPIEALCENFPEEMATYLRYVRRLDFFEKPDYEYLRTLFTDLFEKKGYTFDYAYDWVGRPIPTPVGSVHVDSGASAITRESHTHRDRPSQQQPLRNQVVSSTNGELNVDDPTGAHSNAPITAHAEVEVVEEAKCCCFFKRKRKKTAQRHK
Chain of Tyrosine-protein kinase HCK (Homo sapiens) (P08631 2-526 limits assumed): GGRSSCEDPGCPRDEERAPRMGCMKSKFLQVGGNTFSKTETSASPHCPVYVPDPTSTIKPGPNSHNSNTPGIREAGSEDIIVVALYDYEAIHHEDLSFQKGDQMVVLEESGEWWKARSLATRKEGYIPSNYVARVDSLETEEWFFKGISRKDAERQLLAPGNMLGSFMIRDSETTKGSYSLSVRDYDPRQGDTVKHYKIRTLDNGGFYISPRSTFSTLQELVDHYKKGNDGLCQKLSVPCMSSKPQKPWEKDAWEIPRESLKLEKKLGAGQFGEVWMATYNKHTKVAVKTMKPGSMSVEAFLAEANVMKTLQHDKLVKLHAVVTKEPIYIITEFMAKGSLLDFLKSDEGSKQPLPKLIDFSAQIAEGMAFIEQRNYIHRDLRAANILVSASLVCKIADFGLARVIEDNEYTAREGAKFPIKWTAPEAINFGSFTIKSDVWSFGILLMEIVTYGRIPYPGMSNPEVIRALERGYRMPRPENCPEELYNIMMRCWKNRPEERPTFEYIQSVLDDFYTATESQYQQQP
Chain of Bone morphogenetic protein receptor type-1B (Homo sapiens) (O00238 whole entry): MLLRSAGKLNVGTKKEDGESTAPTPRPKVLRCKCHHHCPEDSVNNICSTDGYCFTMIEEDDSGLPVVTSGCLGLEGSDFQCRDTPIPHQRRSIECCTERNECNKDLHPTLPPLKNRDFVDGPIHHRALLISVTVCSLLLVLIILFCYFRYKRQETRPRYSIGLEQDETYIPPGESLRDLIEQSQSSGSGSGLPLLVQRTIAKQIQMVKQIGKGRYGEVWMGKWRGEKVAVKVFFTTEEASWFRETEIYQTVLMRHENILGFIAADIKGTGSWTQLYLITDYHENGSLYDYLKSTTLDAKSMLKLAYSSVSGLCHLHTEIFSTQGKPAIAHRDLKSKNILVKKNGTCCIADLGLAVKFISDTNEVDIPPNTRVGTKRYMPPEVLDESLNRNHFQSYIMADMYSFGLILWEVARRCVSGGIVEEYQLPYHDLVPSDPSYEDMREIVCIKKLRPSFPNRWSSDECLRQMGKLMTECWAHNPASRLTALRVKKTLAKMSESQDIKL

With `O=C(N[C@@H](C1CC1)C(F)(F)F)c1cc(-c2cnn3cc(-c4ccc(F)cc4)cnc23)cs1`, the inhibition (in general, the change of the read-out against control, counted positive when it falls) in experiment [1] is 0%.

`CNC(=O)c1ccccc1Oc1nc(Nc2cc(OC)c(OC)c(OC)c2)ncc1Br`: the fold change (FC) in experiment [2] amounted to 0; in experiment [3], 0.23.

As for `CC(C)[C@H](NC(=O)c1cc(-c2cnn3cc(-c4ccc(OCCN5CCCCC5)cc4)cnc23)cs1)C(F)(F)F`, the inhibition amounted to 24% in experiment [4] and 0% in experiment [6]. In addition, the fold change (FC) worked out at 0.02 in experiment [5] and 0.22 in experiment [7].
